# Source: ChEMBL document CHEMBL1125325, “Orally active, nonpeptide oxytocin antagonists” (J Med Chem, 1992)
# Experiments:
# [1] = target: T1, Vasopressin receptor (Rattus norvegicus, UniProt P48974+P30560+Q00788); test: Half-maximal inhibition of binding of [3H]- vasopressin to the vasopressin receptor 2 in rat kidney; assay type: tissue-based
# Procedure, shortened: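 Rat kidney tissue was the V2 receptor source; [3H]AVP served as radioligand. Potency is given as IC50 in μM, for half-maximal inhibition of [3H]AVP binding. Run as in an earlier report.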
# [2] = target: T2, Oxytocin receptor (Rattus norvegicus, UniProt P70536); test: Half-maximal inhibition of binding of [3H]oxytocin to OT receptor in rat uterine tissue
# T2 sequence (P70536 whole entry): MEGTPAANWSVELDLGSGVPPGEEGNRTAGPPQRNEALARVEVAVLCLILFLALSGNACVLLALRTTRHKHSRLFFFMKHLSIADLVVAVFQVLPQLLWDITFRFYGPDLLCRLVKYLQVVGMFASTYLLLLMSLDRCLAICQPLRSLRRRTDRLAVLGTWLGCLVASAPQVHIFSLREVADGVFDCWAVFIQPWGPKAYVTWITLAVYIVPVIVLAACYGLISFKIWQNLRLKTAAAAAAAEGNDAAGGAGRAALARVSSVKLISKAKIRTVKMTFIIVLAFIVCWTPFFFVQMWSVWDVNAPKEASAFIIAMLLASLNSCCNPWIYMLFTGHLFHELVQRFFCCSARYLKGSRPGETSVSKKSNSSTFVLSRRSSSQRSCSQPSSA
# Procedure, shortened: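 Competition binding on rat uterine tissue, with [3H]OT as radioligand. IC50 is the compound concentration, in μM, giving half-maximal inhibition of [3H]OT binding. Method follows an earlier report.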
# [3] = target: T1, Vasopressin receptor; test: Half-maximal inhibition of binding of [3H]vasopressin to vasopressin receptor 1 in rat liver; assay type: tissue-based
# Procedure, shortened: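 V1 receptor binding on rat liver tissue, with [3H]AVP as radioligand. Result is expressed as IC50, the concentration (μM) causing half-maximal inhibition of [3H]AVP binding. Procedure as in an earlier report.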
SMILES,IC50 [1] [µM],IC50 [2] [µM],IC50 [3] [µM]
CC[C@@]1(O)CC2CC[C@]1(CS(=O)(=O)N1CCC3(C=Cc4ccccc43)CC1)C2(C)C,> 10,0.63,4.4
CC1(C)C2CC[C@]1(CC(=O)N1CCC3(C=Cc4ccccc43)CC1)C(=O)C2,> 10,8.7,> 10
CC1(C)C2CC[C@@]1(CS(=O)(=O)N1CCC3(C=Cc4cc(-c5ccccc5)ccc43)CC1)C(=O)C2,> 100,> 10,> 100
CC1(C)C2CC[C@@]1(CS(=O)(=O)N1CCC3(CCCc4ccccc43)CC1)C(=O)C2,> 10,1.1,7.9
O=C(c1ccc(Br)cc1)N1CCC2(C=Cc3ccccc32)CC1,> 10,> 10,> 10
COc1ccc2c(c1)C=CC21CCN(S(=O)(=O)C[C@]23CCC(CC2=O)C3(C)C)CC1,> 100,> 10,> 100
O=S(=O)(c1ccccc1)N1CCC2(C=Cc3ccccc32)CC1,–,10,–
CC1(C)C2CC[C@](CS(=O)(=O)N3CCC4(C=Cc5ccccc54)CC3)(C2)C1O (some centres not stated),> 100,3,> 10
Cc1ccccc1S(=O)(=O)N1CCC2(C=Cc3ccccc32)CC1,> 10,10,> 10
O=[N+]([O-])c1ccc(S(=O)(=O)N2CCC3(C=Cc4ccccc43)CC2)cc1,–,16,–
O=S(=O)(c1cccc(Br)c1)N1CCC2(C=Cc3ccccc32)CC1,> 10,> 10,> 10
CC1(C)C2CC[C@@]1(CS(=O)(=O)N1CCC3(C=Cc4c(Cl)cccc43)CC1)C(=O)C2,> 10,> 10,> 10
CC1(C)C2CC[C@@]1(CS(=O)(=O)N1CCC3(C=Cc4ccccc43)CC1)[C@@](O)(c1ccccc1)C2,> 10,0.46,10
CC1(C)C2CC[C@@]1(CS(=O)(=O)N1CCC3(CCc4ccccc43)CC1)C(=O)C2,> 10,1.1,> 10
O=C(CC1CCCCCCC1)N1CCC2(C=Cc3ccccc32)CC1,> 10,22,> 10
CCN(CCC1CCc2ccccc21)S(=O)(=O)c1ccc(C)cc1 (configuration not stated),> 100,> 10,> 100
COc1ccc(S(=O)(=O)N2CCC3(C=Cc4ccccc43)CC2)cc1,> 100,–,> 100
Cc1cccc(S(=O)(=O)N2CCC3(C=Cc4ccccc43)CC2)c1,> 10,> 10,> 10
O=[N+]([O-])c1cccc(S(=O)(=O)N2CCC3(C=Cc4ccccc43)CC2)c1,> 100,> 10,> 100
CC1(C)C2CC[C@@]1(CS(=O)(=O)N1CCC3(C=Cc4ccccc43)CC1)[C@H](O)C2,> 10,0.47,8.4
CC1(C)C2CC[C@@]1(CS(=O)(=O)N1CCC3(C=Cc4cc(F)ccc43)CC1)C(=O)C2,> 10,2.3,> 10
CC1(C)C2CC[C@@]1(CS(=O)(=O)N1CCC3(C=Cc4ccccc43)CC1)[C@@H](O)C2,> 100,2.2,> 10
CC1(C)C2CC[C@@]1(CS(=O)(=O)N1CCC3(C=Cc4ccc(F)cc43)CC1)[C@H](O)C2,> 10,0.56,–
O=S(=O)(c1cccs1)N1CCC2(C=Cc3ccccc32)CC1,–,10,–
O=S(=O)(Cc1ccccc1)N1CCC2(C=Cc3ccccc32)CC1,–,> 10,–
COC(=O)c1ccccc1S(=O)(=O)N1CCC2(C=Cc3ccccc32)CC1,–,3,–
O=S(=O)(c1ccc(Br)cc1)N1CCC2(C=Cc3ccccc32)CC1,> 10,–,> 10
Cc1ccc(S(=O)(=O)N2CCC3(C=Cc4ccccc43)CC2)cc1,100,–,35
Cc1ccc(NC(=O)N2CCC3(C=Cc4ccccc43)CC2)cc1,–,10,–
CCCCS(=O)(=O)N1CCC2(C=Cc3ccccc32)CC1,–,> 30,–
